FLuc act counter: firefly luciferase counter-screen for stimulation assays | P08659 | ATPlite luciferase biochemical, luminescence, 10 min; 0 = ATP-free wells, 1 = DMSO control | activation factor at 10 µM | 200,000 tested, under 10 active | AID 1027;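 active = luciferase activation factor, scaled between plate controls, of at least 2 with compound at 10 µM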
Target sequence (P08659 whole entry, looked up): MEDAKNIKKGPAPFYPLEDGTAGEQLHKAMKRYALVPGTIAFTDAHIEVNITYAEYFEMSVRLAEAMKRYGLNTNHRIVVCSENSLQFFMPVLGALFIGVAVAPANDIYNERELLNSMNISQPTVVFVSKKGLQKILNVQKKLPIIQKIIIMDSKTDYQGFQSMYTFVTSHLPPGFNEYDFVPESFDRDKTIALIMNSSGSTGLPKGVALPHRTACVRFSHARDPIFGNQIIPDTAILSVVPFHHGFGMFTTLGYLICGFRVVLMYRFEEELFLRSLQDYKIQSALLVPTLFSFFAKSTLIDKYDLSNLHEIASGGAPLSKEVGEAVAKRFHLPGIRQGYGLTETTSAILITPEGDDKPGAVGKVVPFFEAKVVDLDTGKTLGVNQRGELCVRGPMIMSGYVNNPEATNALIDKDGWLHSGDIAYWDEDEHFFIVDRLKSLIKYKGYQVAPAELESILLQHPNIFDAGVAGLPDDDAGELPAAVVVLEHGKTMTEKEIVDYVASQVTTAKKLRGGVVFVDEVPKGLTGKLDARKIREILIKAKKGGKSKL
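System: Luciferase/luciferin detection reagent, cell-free biochemical luciferase assay | Medium: PBS buffer for ATP | Dosing: Test compounds dosed from 2 mM stocks in 100% DMSO | Timing: 10 min at ambient temperature | Signal: Luminescence measurement of luciferase light output | Evaluation: Luciferase activation, seen as luminescence increase over controls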
PPC-1+TRAIL kill: kills PPC-1 cancer cells in the presence of TRAIL. PPC-1 cells + TRAIL, ATPLite viability luminescence. cell killing (% activity), % at 4 µM or 5 µM. hit rate 0.41% among 220,000. AID 1443;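 active = cell killing above 50% in the first pass at 4 µM, then a duplicate retest at 5 µM averaging 50% or more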
Wee1 degr inh: human Wee1 degradation inhibition, primary screen. P30291. HeLa Luc-Wee1K328M stability, luciferase luminescence; 100% = proteasome inhibitor MG132 effect. reporter increase, % at 5 µM. hit rate 1.2% among 220,000. AID 1321;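 active = activation above the mean of all tested compounds plus 3 SD, set per screening run, cut at about 8.8% in these data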;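 note: cells exposed to compound for 20 h before luminescence read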
C8 TRAIL sens: caspase-8 TRAIL sensitization | NB7+C8 cells + TRAIL, ATPlite viability luminescence | inhibition (viability loss, TRAIL sensitization), % at 10 µM | hit rate 1% among 360,000 | AID 624354;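 active = compounds causing at least 50% loss of cell viability in the single-dose screen, relative to plate controls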
FLuc inh counter: Photinus pyralis luciferase inhibition counter-screen; P08659; ATPLite firefly luciferase biochemical luminescence, 10 min; inhibition, % at 10 µM; hit rate 1.5% among 200,000; AID 1006;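 active = inhibition above about 50% when tested at 10 µM, limit read from the data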
PKD1 inh: blocks activity of human protein kinase D1; PKD1 kinase fluorescence polarization assay; Q15139; inhibition, % (concentration not given with the values); hit rate 0.056% among 200,000; in the data active = inhibition above about 50%
Hits are given with their value; i = inactive; nt = not tested or not shown. Only some compounds are listed: those with a hit (about 2.2% of all), similar ones and a draw of the others.

SMILES	FLuc act counter	PPC-1+TRAIL kill	Wee1 degr inh	C8 TRAIL sens	FLuc inh counter	PKD1 inh
OCc1ccccc1OCCOc1ccc(Cl)c2cccnc12	i	i	i	i	i	i
Nc1ccc(-c2nc3ccc(C(=O)O)cc3s2)cc1	i	i	i	70	76	i
Cc1cc(/C=C2\SC(=S)NC2=O)c(C)n1-c1ccc(O)cc1	nt	i	i	i	nt	nt
Cc1cc2nc(/C=C/c3nc4cc(C)c(C)cc4[nH]3)[nH]c2cc1C	nt	i	i	i	nt	nt
Cc1ccc(N=Nc2ccc(O)cc2)c(Br)c1	nt	nt	nt	i	nt	nt
O=C(O)c1ccc(N2CCN(Cc3ccc4c(c3)OCO4)CC2)c([N+](=O)[O-])c1	nt	nt	nt	i	nt	nt
O=C(CSc1nnc2ccc(-c3ccc(F)cc3)nn12)N1CCOCC1	nt	nt	nt	i	nt	nt
CCCCCCCCCCCCCCCC[n+]1ccc(/C=N/O)cc1	i	70	i	i	i	i
CC(C)Nc1nc(Nc2ccc(Cl)cc2F)c2sccc2n1	nt	nt	nt	i	nt	nt
CC1=NC(=O)C(N=Nc2cccc(C(=O)O)c2)N1c1ccccc1 (configuration not stated)	i	i	i	i	54	i
O=C(Nc1nnc(-c2ccc(Cl)cc2)o1)Nc1ccccc1F	nt	i	12.8	i	nt	nt
Cc1ccc2nc(-c3ccc(NC(=O)COC(=O)c4ccc(=O)[nH]c4)cc3)sc2c1	i	50.4	i	i	50.4	i
Cc1ccc(CN2CCC[C@]3(N[C@H](c4ccc(C)cc4)[C@@H]4C(=O)N(Cc5ccccc5)C(=O)[C@@H]43)C2=O)cc1	nt	nt	nt	i	nt	nt
CSCCC(NC(=O)COc1ccccc1)C(=O)N(C)CC(=O)Nc1c(C)cccc1C (configuration not stated)	nt	nt	nt	i	nt	nt
O=C(Nc1nc2ccccc2s1)c1cccc(N2C(=O)CCC2=O)c1	nt	nt	nt	i	nt	nt
CC(C)C[C@@H](CN1CCCC1CN1C(=S)NC[C@@H]1Cc1ccc(O)cc1)N1C[C@H](Cc2ccc(O)cc2)N(CC2CCCCCC2)C1=S (some centres not stated)	nt	nt	nt	53	nt	nt
NC(=O)COC(=O)c1ccc(-c2ccc(O)cc2)cc1	nt	i	9.8	i	nt	nt
C=C(C)[C@@H]1C2=CC(C(=O)OC)=C(C[C@H](C(=C)C)[C@H]3O[C@H]3C3=C[C@H]1OC3=O)O2	nt	nt	nt	77	nt	nt
O=C1Cc2c(-c3ccccc3)cc(-c3cccc(Cl)c3)nc2-c2ccccc2N1	nt	nt	nt	63.8	nt	nt
O=C(Cn1ncc(Cl)c(Cl)c1=O)NC1CCS(=O)(=O)C1 (configuration not stated)	nt	i	9.5	i	nt	nt
NC(=O)c1ccccc1NC(=O)c1ccc2ccccc2c1	nt	nt	nt	59	nt	nt
COc1c(F)c(F)c(C(=O)Nc2ccc(-c3nc4ccccc4[nH]3)cc2)c(F)c1F	i	i	10.0	i	i	i
COc1ccc(-c2csc(Nc3ccccc3)[n+]2CC(O)c2ccc([N+](=O)[O-])cc2)cc1 (configuration not stated)	nt	i	9.3	i	nt	nt
COc1ccc(N/C=C\C(=O)c2ccc(C)cc2)cc1OC	i	i	i	i	i	i
c1ccc(Nc2nc3ccccc3o2)cc1	i	i	i	i	58	i
SMILES	FLuc act counter	PPC-1+TRAIL kill	Wee1 degr inh	C8 TRAIL sens	FLuc inh counter	PKD1 inh
Nc1c(-c2cccs2)cnc2c(-c3ccc(F)cc3)cnn12	nt	nt	nt	61	nt	nt
O=C(Nc1ccc(Cl)c(S(=O)(=O)N2CCOCC2)c1)c1ccc(OCC2CCCO2)cc1 (configuration not stated)	i	i	i	51	i	i
O=C(COc1ccc(Br)cc1Br)NC(=O)NC1CCCC1	i	i	i	i	i	i
N#Cc1ccccc1NC(=O)CSC1=Nc2ccccc2C2CC=NN12 (configuration not stated)	i	i	9.4	i	i	i
COc1ccc(C(=O)Nc2ccccc2C(=O)Nc2ccncc2)cc1	nt	nt	nt	65	nt	nt
CN(C(=S)NCCN1CCOCC1)C(c1ccccc1)c1ccccc1	i	i	i	i	i	i
CC/C(=N\NC(=O)c1ccc(N(C)C)cc1)c1ccccc1	i	i	9.5	i	i	i
CCCOc1cccc(C(=O)Nc2ccc3c(c2)OCCO3)c1	nt	nt	nt	52	nt	nt
N#Cc1c(-c2ccc(Br)cc2)cc(-c2cccnc2)nc1N	i	i	i	i	i	i
FC(F)(F)c1nnc(-c2ccccc2)nc1Sc1ccc(Cl)cc1	i	i	i	48.2	i	i
O=C(O)CSc1nc2sc3c(c2c(=O)n1-c1ccccc1)CCC3	nt	i	i	i	nt	nt
Cc1cc(N)n2ncc(-c3ccc(F)cc3)c2n1	i	i	i	i	i	i
O=C(COc1ccccc1C(=O)c1cnn(-c2ccccc2)c1)Nc1ccccc1	i	i	i	60	74	i
CC(NCC1COc2ccccc2O1)C1COc2ccccc2O1 (configuration not stated)	nt	nt	nt	i	nt	nt
CCn1cc([N+](=O)[O-])c(C(=O)Nc2ccc3c(c2)OCCO3)n1	i	i	i	i	56.0	i
CC1CN(C(=O)c2cc(-c3ccc(Cl)s3)nc3ccccc23)CC(C)O1 (configuration not stated)	nt	nt	nt	i	nt	nt
CCOc1ccc(-c2cc(C(=O)NCCCN3CCOCC3)c3ccccc3n2)cc1	nt	nt	nt	i	nt	nt
Cc1ccc(N(CC(=O)O)S(C)(=O)=O)cc1	i	i	i	i	i	i
Cc1cc(NC(=O)CSc2ccc(-c3ccc4c(c3)OCO4)nn2)no1	i	i	i	nt	i	i
COc1ccc(-c2csc(NC(=O)c3ccccc3F)c2C(=O)O)cc1	nt	nt	nt	i	nt	nt
CCCCCCCCN1C(=O)[C@H](CC(=O)NCCC(C)C)C[C@@]2(C(=O)OC)CC(C)(C)CC=C12	nt	nt	nt	i	nt	nt
COc1ccccc1N1CCN(C(=O)c2ccc(COc3cccc4c3OC(C)(C)C4)cc2)CC1	nt	nt	nt	i	nt	nt
CCc1ccc(-c2nc(CS(=O)CC(=O)O)c(C)o2)cc1 (configuration not stated)	nt	i	i	i	nt	nt
COc1cc2c(cc1OC)CN(c1nc(-c3cccnc3)nc3ccccc13)CC2	i	i	10.2	i	i	i
C=CCN1C=CC(=C/C=C(/C#N)C(=O)OCC)C=C1	i	i	i	49	82	i
SMILES	FLuc act counter	PPC-1+TRAIL kill	Wee1 degr inh	C8 TRAIL sens	FLuc inh counter	PKD1 inh
Cc1c(NC(=O)c2ccc(N(Cc3ccccc3)S(C)(=O)=O)cc2)c(=O)n(-c2ccccc2)n1C	i	i	i	i	i	i
CCN(CC(=O)Nc1ccc2c(c1)OCCO2)C(=O)/C=C/c1cccc(OC)c1OC	nt	nt	nt	i	nt	nt
Cc1ccc(S(=O)(=O)N2CCOCC2)cc1NC(=O)COC(=O)CNC(=O)c1ccc(C(C)(C)C)cc1	i	i	i	i	81.0	i
Cc1noc(C)c1S(=O)(=O)Nc1ccc(O)c2c(=O)cc(-c3ccccc3Cl)oc12	nt	i	nt	i	nt	nt
CCN(CC)CC1CCCCN1CC(=O)N1c2ccccc2C(=O)Nc2cccnc21 (configuration not stated)	i	i	i	nt	i	nt
Cc1cc(C(=O)CSc2nnc(N)s2)c(C)n1Cc1ccco1	i	i	i	i	80	i
O=C(NC(=S)Nc1ccc(CN2CCOCC2)cc1)c1cc2ccccc2o1	i	i	i	i	i	i
O=C(CCSc1ccccc1)Nc1nnc(-c2cccs2)o1	i	i	9.5	i	i	i
NCCOc1ccccc1-c1ccccc1	i	i	i	i	i	i
O=C(CNc1cc(S(=O)(=O)N2CCCC2)ccc1OCC(F)(F)F)Nc1cccc(C(F)(F)F)c1	i	i	i	i	i	i

Assay outcomes from PubChem BioAssay.
